Data as given in ChEMBL document CHEMBL5058577, “EUbOPEN Chemogenomics Library 2 (Multiplex)” (2022).

Tested on: Fibroblast
Assay: Multiplex assay against human fibroblast
Format: toxicity, cell-based
Summary of the method: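 Compound was added to live cells that had been stained at seeding with Hoechst33342, BioTracker Green Microtubule Cytoskeleton Dye, MitoTracker Red and Annexin V Alexa Fluor 680, and imaging followed on a CQ1 microscope at 37°C and 5% CO2. CellPathfinder machine-learning gating divided cells into Hoechst high-intensity objects or normal cells, normal cells into healthy, pyknosed or fragmented nuclei, and pyknosed cells into mitotic or apoptotic. Tubulin, mitochondrial-mass and membrane-permeability phenotypes are per cents of healthy-nucleus cells.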

[1] = 12 h, 1 µM, compound concentration 1 uM, replicate 1
[2] = 12 h, 1 µM, compound concentration 1 uM, replicate 2
[3] = 12 h, 10 µM, compound concentration 10 uM, replicate 1
[4] = 12 h, 10 µM, compound concentration 10 uM, replicate 2
[5] = 24 h, 1 µM, compound concentration 1 uM, replicate 1
[6] = 24 h, 1 µM, compound concentration 1 uM, replicate 2
[7] = 24 h, 10 µM, compound concentration 10 uM, replicate 1
[8] = 24 h, 10 µM, compound concentration 10 uM, replicate 2
[9] = 48 h, 1 µM, compound concentration 1 uM, replicate 1
[10] = 48 h, 1 µM, compound concentration 1 uM, replicate 2
[11] = 48 h, 10 µM, compound concentration 10 uM, replicate 1
[12] = 48 h, 10 µM, compound concentration 10 uM, replicate 2

Compound: COc1ccccc1N1CCN(C[C@@H](C(=O)NC(C)(C)C)c2ccccc2)CC1.Cl.Cl
- Population Apoptotic (%) [1]: 43%
- Population Fragmented Nuclei (%) [1]: 12%
- Population Healthy Nuclei (%) [1]: 70%
- Population Hoechst High Intensity Objects (%) [1]: 2%
- Population Membrane Permeable-Phenotype (%) [1]: 0%
- Population Mitochondria Different-Phenotype (%) [1]: 8%
- Population Mitotic Cells (%) [1]: 56%
- Population Normal (%) [1]: 97%
- Population Pyknosed Nuclei (%) [1]: 16%
- Population Tubulin-Different-Phenotype (%) [1]: 37%
- Total Cell Count [1]: 141
- Population Apoptotic (%) [2]: 40%
- Population Fragmented Nuclei (%) [2]: 25%
- Population Healthy Nuclei (%) [2]: 43%
- Population Hoechst High Intensity Objects (%) [2]: 5%
- Population Mitochondria Different-Phenotype (%) [2]: 4%
- Population Mitotic Cells (%) [2]: 60%
- Population Normal (%) [2]: 94%
- Population Pyknosed Nuclei (%) [2]: 30%
- Population Tubulin-Different-Phenotype (%) [2]: 43%
- Total Cell Count [2]: 155
- Population Apoptotic (%) [3]: 50%
- Population Fragmented Nuclei (%) [3]: 20%
- Population Healthy Nuclei (%) [3]: 59%
- Population Hoechst High Intensity Objects (%) [3]: 5%
- Population Membrane Permeable-Phenotype (%) [3]: 1%
- Population Mitochondria Different-Phenotype (%) [3]: 20%
- Population Mitotic Cells (%) [3]: 50%
- Population Normal (%) [3]: 94%
- Population Pyknosed Nuclei (%) [3]: 20%
- Population Tubulin-Different-Phenotype (%) [3]: 66%
- Total Cell Count [3]: 134
- Population Apoptotic (%) [4]: 48%
- Population Fragmented Nuclei (%) [4]: 32%
- Population Healthy Nuclei (%) [4]: 42%
- Population Membrane Permeable-Phenotype (%) [4]: 6%
- Population Mitochondria Different-Phenotype (%) [4]: 12%
- Population Mitotic Cells (%) [4]: 51%
- Population Pyknosed Nuclei (%) [4]: 24%
- Population Tubulin-Different-Phenotype (%) [4]: 70%
- Total Cell Count [4]: 116
- Population Apoptotic (%) [5]: 50%
- Population Fragmented Nuclei (%) [5]: 12%
- Population Healthy Nuclei (%) [5]: 73%
- Population Hoechst High Intensity Objects (%) [5]: 2%
- Population Membrane Permeable-Phenotype (%) [5]: 0%
- Population Mitochondria Different-Phenotype (%) [5]: 15%
- Population Mitotic Cells (%) [5]: 50%
- Population Normal (%) [5]: 97%
- Population Pyknosed Nuclei (%) [5]: 14%
- Population Tubulin-Different-Phenotype (%) [5]: 32%
- Total Cell Count [5]: 143
- Population Fragmented Nuclei (%) [6]: 24%
- Population Healthy Nuclei (%) [6]: 55%
- Population Hoechst High Intensity Objects (%) [6]: 3%
- Population Membrane Permeable-Phenotype (%) [6]: 8%
- Population Mitochondria Different-Phenotype (%) [6]: 3%
- Population Normal (%) [6]: 96%
- Population Pyknosed Nuclei (%) [6]: 19%
- Population Tubulin-Different-Phenotype (%) [6]: 50%
- Total Cell Count [6]: 151
- Population Apoptotic (%) [7]: 83%
- Population Fragmented Nuclei (%) [7]: 19%
- Population Healthy Nuclei (%) [7]: 65%
- Population Hoechst High Intensity Objects (%) [7]: 8%
- Population Membrane Permeable-Phenotype (%) [7]: 0%
- Population Mitochondria Different-Phenotype (%) [7]: 37%
- Population Mitotic Cells (%) [7]: 16%
- Population Normal (%) [7]: 91%
- Population Pyknosed Nuclei (%) [7]: 14%
- Population Tubulin-Different-Phenotype (%) [7]: 63%
- Total Cell Count [7]: 132
- Population Apoptotic (%) [8]: 40%
- Population Fragmented Nuclei (%) [8]: 39%
- Population Healthy Nuclei (%) [8]: 41%
- Population Hoechst High Intensity Objects (%) [8]: 3%
- Population Membrane Permeable-Phenotype (%) [8]: 8%
- Population Mitochondria Different-Phenotype (%) [8]: 8%
- Population Mitotic Cells (%) [8]: 59%
- Population Normal (%) [8]: 96%
- Population Pyknosed Nuclei (%) [8]: 19%
- Population Tubulin-Different-Phenotype (%) [8]: 76%
- Total Cell Count [8]: 116
- Population Apoptotic (%) [9]: 84%
- Population Fragmented Nuclei (%) [9]: 18%
- Population Healthy Nuclei (%) [9]: 71%
- Population Hoechst High Intensity Objects (%) [9]: 5%
- Population Membrane Permeable-Phenotype (%) [9]: 1%
- Population Mitochondria Different-Phenotype (%) [9]: 12%
- Population Mitotic Cells (%) [9]: 15%
- Population Normal (%) [9]: 94%
- Population Pyknosed Nuclei (%) [9]: 10%
- Population Tubulin-Different-Phenotype (%) [9]: 34%
- Total Cell Count [9]: 138
- Population Apoptotic (%) [10]: 60%
- Population Fragmented Nuclei (%) [10]: 31%
- Population Healthy Nuclei (%) [10]: 52%
- Population Membrane Permeable-Phenotype (%) [10]: 5%
- Population Mitochondria Different-Phenotype (%) [10]: 5%
- Population Mitotic Cells (%) [10]: 40%
- Population Pyknosed Nuclei (%) [10]: 15%
- Population Tubulin-Different-Phenotype (%) [10]: 56%
- Total Cell Count [10]: 171
- Population Apoptotic (%) [11]: 84%
- Population Fragmented Nuclei (%) [11]: 18%
- Population Healthy Nuclei (%) [11]: 63%
- Population Hoechst High Intensity Objects (%) [11]: 14%
- Population Membrane Permeable-Phenotype (%) [11]: 0%
- Population Mitochondria Different-Phenotype (%) [11]: 34%
- Population Mitotic Cells (%) [11]: 15%
- Population Normal (%) [11]: 85%
- Population Pyknosed Nuclei (%) [11]: 18%
- Population Tubulin-Different-Phenotype (%) [11]: 65%
- Total Cell Count [11]: 122
- Population Apoptotic (%) [12]: 44%
- Population Fragmented Nuclei (%) [12]: 50%
- Population Healthy Nuclei (%) [12]: 41%
- Population Hoechst High Intensity Objects (%) [12]: 3%
- Population Membrane Permeable-Phenotype (%) [12]: 8%
- Population Mitochondria Different-Phenotype (%) [12]: 8%
- Population Mitotic Cells (%) [12]: 55%
- Population Normal (%) [12]: 96%
- Population Pyknosed Nuclei (%) [12]: 7%
- Population Tubulin-Different-Phenotype (%) [12]: 67%
